pKi: −log10 of the molar value. Active and inactive are the calls of the source. The calls are words filed in the database; no cut-off is given here. Residues, ends and D or L forms follow the SMILES beside them. *: point of attachment. Cbz = O=C(OCc1ccccc1)*; CH2F = FC*
Key:
[1] = molecular target: E3 ubiquitin-protein ligase XIAP (Homo sapiens) (UniProt P98170); assay: Inhibition of human recombinant GST tagged XIAP expressed in Escherichia coli assessed as restoration of XIAP-mediated suppression of caspase-3 activity after 1 hrs using fluorogenic tetrapeptide Ac-DEVD-AFC substrate by caspase de-repression assay
Chain of E3 ubiquitin-protein ligase XIAP (Homo sapiens) (P98170 whole entry, the tested form may be a part): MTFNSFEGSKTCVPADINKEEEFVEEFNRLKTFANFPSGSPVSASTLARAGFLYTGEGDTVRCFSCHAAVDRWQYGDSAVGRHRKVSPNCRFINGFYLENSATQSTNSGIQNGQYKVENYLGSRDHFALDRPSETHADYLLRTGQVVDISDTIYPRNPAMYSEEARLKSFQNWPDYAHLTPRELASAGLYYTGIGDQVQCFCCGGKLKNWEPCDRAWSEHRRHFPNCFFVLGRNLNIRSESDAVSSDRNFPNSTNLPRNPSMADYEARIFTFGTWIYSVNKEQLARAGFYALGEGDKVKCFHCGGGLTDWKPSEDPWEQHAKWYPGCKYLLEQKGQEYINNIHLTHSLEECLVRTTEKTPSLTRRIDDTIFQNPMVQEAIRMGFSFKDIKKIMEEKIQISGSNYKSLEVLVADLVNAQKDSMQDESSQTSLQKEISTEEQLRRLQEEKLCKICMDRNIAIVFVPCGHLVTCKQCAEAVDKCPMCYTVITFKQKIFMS

[2] = molecular target: T1, Caspase-3 (Homo sapiens) (UniProt P42574); assay: Effect on human caspase-3 activity at 10 uM in the absence of XIAP after 1 hrs using fluorogenic tetrapeptide Ac-DEVD-AFC as substrate
T1 sequence (whole entry): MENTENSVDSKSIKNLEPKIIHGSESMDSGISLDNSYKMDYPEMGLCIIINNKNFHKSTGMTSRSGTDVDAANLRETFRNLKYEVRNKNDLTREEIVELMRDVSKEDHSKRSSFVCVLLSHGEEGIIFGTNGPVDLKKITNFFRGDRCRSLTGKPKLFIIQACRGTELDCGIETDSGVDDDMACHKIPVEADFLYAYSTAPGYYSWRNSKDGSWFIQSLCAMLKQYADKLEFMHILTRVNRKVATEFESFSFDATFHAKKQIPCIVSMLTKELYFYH

[3] = molecular target: E3 ubiquitin-protein ligase XIAP (Homo sapiens) (UniProt P98170); assay: Inhibition of human GST-tagged XIAP binding to active human caspase-3 at 3 uM after 1 hrs by GST pull-down assay
[4] = tested on: HeLa; assay: Induction of sensitization of human HeLa cells to camptothecin-induced apoptosis assessed as induction DNA fragmentation at 10 uM after 24 hrs by propidium iodide-staining based FACS assay; format: functional, cell-based
Method in brief: (§1)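 HeLa cells seeded at 1×10^5 cells/well and cultured overnight, then exposed to various concentrations of test compounds for 24 h. Nuclei stained with propidium iodide. Cell death measured by flow cytometry as DNA fragmentation, read as the sub-G1 population.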

[5] = tested on: HeLa; assay: Induction of sensitization of human HeLa cells to staurosporine-induced apoptosis assessed as induction DNA fragmentation at 10 uM after 24 hrs by propidium iodide-staining based FACS assay; format: functional, cell-based; method in brief: as §1
[6] = tested on: HeLa; assay: Suppression of camptothecin-induced apoptosis in human HeLa cells assessed as reduction in DNA fragmentation at 100 uM after 24 hrs by propidium iodide-staining based FACS assay; format: functional, cell-based
Method in brief: (§2)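 HeLa cells seeded at 1×10^5 cells/well, cultured overnight, treated with test compounds at various concentrations for 24 h. Nuclei stained with propidium iodide; cell death scored by flow cytometry as the sub-G1 (fragmented DNA) population.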

[7] = tested on: HeLa; assay: Suppression of staurosporine-induced apoptosis in human HeLa cells assessed as reduction in DNA fragmentation at 100 uM after 24 hrs by propidium iodide-staining based FACS assay; format: functional, cell-based; method in brief: as §2
[8] = tested on: HeLa; assay: Induction of sensitization of human HeLa cells to camptothecin-induced apoptosis assessed as induction DNA fragmentation at 160 nM after 24 hrs by propidium iodide-staining based FACS assay; format: functional, cell-based; method in brief: as §1
[9] = tested on: HeLa; assay: Induction of sensitization of human HeLa cells to staurosporine-induced apoptosis assessed as induction DNA fragmentation at 160 nM after 24 hrs by propidium iodide-staining based FACS assay; format: functional, cell-based; method in brief: as §1
[10] = molecular target: Protein kinase C alpha type (Homo sapiens, UniProt P17252); assay: Inhibition of [3H]PDBu binding to PKCalpha-C1A domain peptide
[11] = molecular target: Protein kinase C beta type (Homo sapiens, UniProt P05771); assay: Inhibition of [3H]PDBu binding to PKCbeta-C1A domain peptide
Chain of Protein kinase C beta type (P05771 whole entry, the tested form may be a part): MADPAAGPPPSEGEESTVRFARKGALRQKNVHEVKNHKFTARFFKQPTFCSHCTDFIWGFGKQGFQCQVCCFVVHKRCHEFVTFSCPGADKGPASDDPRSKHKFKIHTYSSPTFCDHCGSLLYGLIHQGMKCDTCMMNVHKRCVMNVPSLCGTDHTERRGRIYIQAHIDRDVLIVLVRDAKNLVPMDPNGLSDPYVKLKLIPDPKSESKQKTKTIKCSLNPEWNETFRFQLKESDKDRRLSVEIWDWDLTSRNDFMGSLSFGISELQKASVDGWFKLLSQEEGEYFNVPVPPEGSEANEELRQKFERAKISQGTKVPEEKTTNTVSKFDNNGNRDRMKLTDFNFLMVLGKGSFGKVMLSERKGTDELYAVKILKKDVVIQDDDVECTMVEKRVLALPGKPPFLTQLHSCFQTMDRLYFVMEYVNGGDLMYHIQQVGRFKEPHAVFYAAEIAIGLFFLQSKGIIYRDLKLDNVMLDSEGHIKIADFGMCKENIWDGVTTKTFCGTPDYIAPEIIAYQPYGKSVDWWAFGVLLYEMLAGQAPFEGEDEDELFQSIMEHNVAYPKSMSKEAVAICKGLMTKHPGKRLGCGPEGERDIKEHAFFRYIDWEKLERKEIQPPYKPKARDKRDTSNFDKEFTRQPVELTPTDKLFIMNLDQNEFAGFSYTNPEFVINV

[12] = molecular target: Protein kinase C gamma type (Homo sapiens, UniProt P05129); assay: Inhibition of [3H]PDBu binding to PKCgamma-C1A domain peptide
[13] = molecular target: Protein kinase C delta type (Homo sapiens, UniProt Q05655); assay: Inhibition of [3H]PDBu binding to PKCdelta-C1B domain peptide
Chain of Protein kinase C delta type (Q05655 whole entry, the tested form may be a part): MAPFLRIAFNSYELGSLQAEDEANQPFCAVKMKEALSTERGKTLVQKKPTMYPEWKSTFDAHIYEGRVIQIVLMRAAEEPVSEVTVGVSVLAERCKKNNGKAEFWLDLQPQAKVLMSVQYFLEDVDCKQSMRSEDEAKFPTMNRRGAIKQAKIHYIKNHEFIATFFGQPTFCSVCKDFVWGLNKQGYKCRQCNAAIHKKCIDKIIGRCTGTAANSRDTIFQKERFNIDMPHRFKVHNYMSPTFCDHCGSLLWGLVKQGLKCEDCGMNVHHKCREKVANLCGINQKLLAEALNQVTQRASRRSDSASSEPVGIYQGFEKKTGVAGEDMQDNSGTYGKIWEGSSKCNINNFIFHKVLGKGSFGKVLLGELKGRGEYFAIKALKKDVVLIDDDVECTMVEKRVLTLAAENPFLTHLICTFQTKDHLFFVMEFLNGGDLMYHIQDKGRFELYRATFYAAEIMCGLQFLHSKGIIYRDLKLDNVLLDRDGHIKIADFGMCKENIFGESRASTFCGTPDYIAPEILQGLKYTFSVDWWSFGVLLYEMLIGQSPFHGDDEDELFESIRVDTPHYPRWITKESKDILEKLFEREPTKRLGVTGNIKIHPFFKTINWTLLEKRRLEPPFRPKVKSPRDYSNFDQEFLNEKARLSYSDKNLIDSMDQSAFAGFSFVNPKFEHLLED

[14] = molecular target: T2, Protein kinase C epsilon type (Homo sapiens, UniProt Q02156); assay: Inhibition of [3H]PDBu binding to PKCepsilon-C1B domain peptide
T2 sequence (Q02156 whole entry): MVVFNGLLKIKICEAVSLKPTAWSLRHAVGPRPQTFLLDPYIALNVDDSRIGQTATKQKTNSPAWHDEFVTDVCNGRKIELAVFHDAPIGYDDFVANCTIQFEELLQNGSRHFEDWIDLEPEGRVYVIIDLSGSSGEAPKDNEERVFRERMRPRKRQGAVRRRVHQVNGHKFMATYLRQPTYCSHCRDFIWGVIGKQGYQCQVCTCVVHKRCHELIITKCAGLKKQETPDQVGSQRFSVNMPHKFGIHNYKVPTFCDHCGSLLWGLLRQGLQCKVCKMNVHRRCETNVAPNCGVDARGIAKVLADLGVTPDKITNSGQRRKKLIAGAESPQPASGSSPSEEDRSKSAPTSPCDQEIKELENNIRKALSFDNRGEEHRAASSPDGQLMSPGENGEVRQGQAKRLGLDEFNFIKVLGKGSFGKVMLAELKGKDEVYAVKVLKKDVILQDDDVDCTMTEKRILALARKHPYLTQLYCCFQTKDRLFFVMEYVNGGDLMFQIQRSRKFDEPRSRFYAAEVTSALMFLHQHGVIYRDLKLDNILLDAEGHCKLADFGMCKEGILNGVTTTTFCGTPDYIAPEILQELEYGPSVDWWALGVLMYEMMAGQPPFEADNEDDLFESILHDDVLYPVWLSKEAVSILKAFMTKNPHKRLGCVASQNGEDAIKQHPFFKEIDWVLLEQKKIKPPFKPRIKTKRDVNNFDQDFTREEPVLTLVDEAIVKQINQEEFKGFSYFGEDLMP

[15] = molecular target: Protein kinase C eta type (Homo sapiens, UniProt P24723); assay: Inhibition of [3H]PDBu binding to PKCeta-C1B domain peptide
Chain of Protein kinase C eta type (P24723 whole entry, the tested form may be a part): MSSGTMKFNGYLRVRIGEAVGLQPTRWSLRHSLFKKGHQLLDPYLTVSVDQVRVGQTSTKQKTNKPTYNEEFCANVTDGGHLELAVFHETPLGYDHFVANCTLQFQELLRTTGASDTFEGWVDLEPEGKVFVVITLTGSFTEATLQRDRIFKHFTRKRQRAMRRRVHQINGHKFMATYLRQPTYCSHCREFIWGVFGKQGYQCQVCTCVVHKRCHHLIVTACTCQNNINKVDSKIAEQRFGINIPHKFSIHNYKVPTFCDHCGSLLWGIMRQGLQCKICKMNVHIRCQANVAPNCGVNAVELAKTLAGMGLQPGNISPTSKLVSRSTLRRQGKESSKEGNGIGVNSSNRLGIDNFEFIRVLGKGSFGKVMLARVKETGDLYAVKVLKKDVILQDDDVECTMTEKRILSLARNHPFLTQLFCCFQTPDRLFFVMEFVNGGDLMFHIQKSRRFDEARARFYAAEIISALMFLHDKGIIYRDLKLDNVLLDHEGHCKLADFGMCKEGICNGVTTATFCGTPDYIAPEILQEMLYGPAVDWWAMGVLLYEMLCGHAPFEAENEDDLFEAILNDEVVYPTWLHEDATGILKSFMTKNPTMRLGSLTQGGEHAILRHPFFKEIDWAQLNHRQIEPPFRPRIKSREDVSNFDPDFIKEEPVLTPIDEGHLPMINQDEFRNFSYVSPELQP

[16] = tested on: HeLa; assay: Induction of sensitization of human HeLa cells to camptothecin-induced apoptosis at 10 uM after 48 hrs by trypan blue dye exclusion assay; format: functional, cell-based
Method in brief: (§3)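 HeLa cells seeded at 2×10^4 cells/well, cultured overnight, then exposed to test compounds at various concentrations for 48 h. Viable cells counted by trypan blue dye exclusion.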

[17] = tested on: HeLa; assay: Induction of sensitization of human HeLa cells to staurosporine-induced apoptosis at 10 uM after 48 hrs by trypan blue dye exclusion assay; format: functional, cell-based; method in brief: as §3

Which inhibition [1] does the source give for `C=C[C@]1(C)CC[C@@](C)(C(C)C)c2cc3c4c(c[nH]c4c21)C[C@@H](CO)NC(=O)[C@H](C(C)C)N3C` here?
The inhibition was “inactive”.

And the Activity [2]?
The Activity was “Active”.

And the inhibition [3]?
The inhibition was “inactive”.

What about the Activity [4] of the same compound?
The Activity was “inactive”.

And the Activity [5]?
Its Activity is “inactive”.

With `COC(=O)C[C@H](NC(=O)[C@H](C)NC(=O)[C@@H](NC(=O)OCc1ccccc1)C(C)C)C(=O)CF` (Cbz-Val-Ala-Asp(OMe)-CH2F) as the compound, how does the Activity [6] read?
Its Activity is “inactive”.

What about the Activity [7] of the same compound?
Its Activity is “inactive”.

`CCCCCCCCCCCCCC(=O)O[C@@H]1[C@@H](C)[C@@]2(O)[C@@H](C=C(CO)C[C@]3(O)C(=O)C(C)=C[C@@H]23)[C@@H]2C(C)(C)[C@]12OC(C)=O` was tested. Which Activity [8] did it give?
Its Activity is “inactive”.

What about the Activity [9] of the same compound?
The Activity was “inactive”.

Which inhibition [1] does the source give for `C=C[C@@]1(C)CC[C@](C)(C(C)C)c2cc3c4c(c[nH]c4c21)CC(=O)NC(=O)[C@H](C(C)C)N3C` here?
Its inhibition is “Active”.

What about the inhibition [2] of the same compound?
Its inhibition is “inactive”.

And the inhibition [3]?
Its inhibition is “Active”.

What about the pKi [10] of the same compound?
The pKi was 6.22.

And the pKi [11]?
The pKi was 6.14.

And the pKi [12]?
Its pKi is 6.18.

What about the pKi [13] of the same compound?
Its pKi is 7.06.

And the pKi [14]?
The pKi was 6.32.

What about the pKi [15] of the same compound?
The pKi was 6.44.

And the Activity [16]?
Its Activity is “Active”.

What about the Activity [4] of the same compound?
Its Activity is “Active”.

And the Activity [5]?
The Activity was “Active”.

What about the Activity [17] of the same compound?
Its Activity is “Active”.

Source: ChEMBL document CHEMBL1806492, “Generation of 'Unnatural Natural Product' library and identification of a small molecule inhibitor of XIAP” (Bioorg Med Chem, 2011)
